The list is not random: actives were taken first. Their share in the collection is about 2%.
ATG4B inhibitor: blocks human ATG4B protease cleavage of LC3 substrate. Q9Y4P1. ATG4B cleavage of LC3-PLA2, NBD-HPC fluorescence, 1 h. inhibition, % at 8.33 µM. 340,000 tested, 0.51% active. AID 504462; in the data active means inhibition above about 40%
Target sequence (Q9Y4P1 whole entry, looked up): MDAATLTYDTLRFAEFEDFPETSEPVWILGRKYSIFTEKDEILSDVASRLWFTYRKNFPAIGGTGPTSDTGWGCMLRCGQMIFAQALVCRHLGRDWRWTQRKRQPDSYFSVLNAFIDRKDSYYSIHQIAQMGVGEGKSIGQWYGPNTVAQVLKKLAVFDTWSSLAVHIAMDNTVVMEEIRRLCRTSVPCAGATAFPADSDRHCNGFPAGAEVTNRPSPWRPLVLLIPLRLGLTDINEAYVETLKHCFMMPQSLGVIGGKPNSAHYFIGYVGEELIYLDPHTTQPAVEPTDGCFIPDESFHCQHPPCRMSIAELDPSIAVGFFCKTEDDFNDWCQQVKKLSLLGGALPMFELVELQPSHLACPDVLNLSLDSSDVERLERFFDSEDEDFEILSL
MIN6 prolif: induces beta-cell replication in MIN6 cells. MIN6 cells proliferation, ATPlite luminescence, 48 h; cells starved in 0.2% serum; 100% = growth in 10% serum. 330,000 tested, 0.29% active. AID 2380. proliferation, % at 10 µM;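 active means compounds whose signal lies at least 3.5 SD above the mean of all wells on their plate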;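 further: 0% = DMSO-treated cells in low-serum medium and 100% = 10% serum control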
VIM-2 inh: blocks Pseudomonas aeruginosa VIM-2 metallo-beta-lactamase. 290,000 tested, 0.89% active. inhibition, % at 5.6 µM. purified VIM-2, nitrocefin hydrolysis, epi-absorbance fluorescence;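 active means inhibition above the mean of all tested compounds plus 3 SD, cutoff set per screening run, cut at about 7.5% in these data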;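 further: red hydrolysis product quenches plate fluorescence so inhibitors raise well fluorescence; 0% = enzyme with DMSO and 100% = DMSO without enzyme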
PvdQ acylase: P. aeruginosa PvdQ acylase inhibition; purified PvdQ acylase, fluorescence plate reader; inhibition, % at 10 µM; 340,000 tested, 0.063% active; AID 488965; in the data active means inhibition above about 30%, passing the limit was not always enough;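 further: 0% = vehicle neutral wells and 100% = reference inhibitor wells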
IMP-1 inh: blocks Pseudomonas aeruginosa IMP-1 metallo-beta-lactamase; purified IMP-1, nitrocefin hydrolysis, epi-absorbance fluorescence; 290,000 tested, 0.45% active; AID 1556; inhibition, % at 5.6 µM;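 active means inhibition above the mean plus 3 SD of all compounds in the same screening run, cut at about 4.5% in these data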;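 further: 0% = IMP-1 with DMSO and 100% = DMSO wells lacking enzyme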
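System: purified IMP-1 / Input: IMP-1 dispensed at 0.2 nM / Medium: 50 mM HEPES pH 7.1, 50 µM ZnSO4, 0.05% Brij 35 / Timing: 15 min enzyme–compound preincubation, then 25 min nitrocefin reaction, 25 °C / Technique: plate fluorescence quenching by hydrolysis product, ex 480/em 530 nm / Repeats: singlicate testing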
HKDC1 inhibitor: HKDC1 (human) hexokinase inhibition; AID 493160; 340,000 tested, 0.16% active; Q2TB90; recombinant HKDC1, G6PDH/diaphorase resazurin coupled fluorescence; inhibition, % at 20 µM;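 active means inhibition above about 35% when tested at 20 µM, limit read from the data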;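 further: plate controls were DMSO wells with enzyme for no effect and DMSO wells lacking enzyme for full effect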
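Assay system – recombinant HKDC1 (HK5) hexokinase enzyme, produced in-house · Input – HKDC1 at 5 µg/mL · Reagent – glucose plus 1 mM ATP as hexokinase substrates · Timing – 90 min reaction incubation at room temperature, dark · Measured by – G6PDH/diaphorase-coupled fluorescence, 1 mM NADP, 100 µM resazurin, 525/613 nm · Benchmarks – DMSO-enzyme wells negative, buffer-substituted wells positive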
HKDC1 act conf2: confirmation of human HKDC1 activators; shares compounds with HKDC1 inhibitor; recombinant HKDC1, G6PDH/diaphorase resazurin fluorescence; active compounds read low; inhibition, % at 20 µM; 740 tested, 14% active; AID 504708;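 active means inhibition at or below a set negative limit, negative inhibition meaning the enzyme was activated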
* = called active by the depositor; · = not tested or not shown.

SMILES	ATG4B inhibitor	MIN6 prolif	VIM-2 inh	PvdQ acylase	IMP-1 inh	HKDC1 inhibitor	HKDC1 act conf2
CCOC(=O)CC1C(=O)NCCN1C(=O)c1cc2c(=O)n3ccccc3nc2s1 (stereo not drawn)	·	2	5	·	-4	·	·
COc1cccc2cc(C(=O)Nc3ccc(F)cc3)c(=Nc3ccc(C(=O)O)cc3)oc12	-9	-1	-3	-7	-2	77*	9
CCOC(=O)CNC(=O)CSc1nc(Cc2ccccc2)nc2ccccc12	-7	0	-1	-11	-1	-4	·
COc1ccc(CC(=O)Nc2ccc(S(=O)(=O)N3CCN(C)CC3)cc2)cc1	-1	-2	·	-13	·	-3	·
CC(C)[C@H](NC(=O)c1ccccc1)C(=O)OCC(=O)Nc1ncc(Cl)cc1Cl	-3	-2	·	-12	·	-8	·
O=C(O)c1[nH]c2ccccc2c1-c1ccccc1	-1	0	2	-14	-3	-1	·
O=C(COC(=O)c1ccccc1O)Nc1ccc(N2CCOCC2)cc1	1	2	·	7	·	-3	·
CCN(C(=O)COC(=O)c1cc(=O)[nH]c2ccccc12)C1CCS(=O)(=O)C1 (stereo not drawn)	1	1	-1	-16	0	0	·
O=S(=O)(Nc1cc(Sc2ncn[nH]2)c(O)c2ccccc12)c1ccccc1	7	-5	5	9	-1	55*	48
Nc1c(/C=C2/C=CC(=O)C(O)=C2)c(=O)nc2sc(CC(=O)N3CCCC3)nn12	21	-1	1	-7	-1	7	·
O=C(Cn1cnc2cc([N+](=O)[O-])ccc2c1=O)NCc1ccccc1	-2	-1	-2	3	0	1	·
COC(=O)c1ccc(CCc2cc(O)c(Br)cc2O)cc1	-3	·	·	-13	·	69*	54
COc1ccc(N(CCCN2C(=O)c3cccc4cccc(c34)C2=O)C(=O)c2cccnc2)cc1	-4	7	5	2	-3	36*	23
Cc1ccc(N=Nc2ccc(O)c3ncccc23)cc1C	-1	-5	-3	-10	-2	-43	-40*
O=C1C(N2CCOCC2)=C(n2nnc3ccccc32)C(=O)c2ccccc21	-5	-4	1	13	-6	43*	55
FC(F)(F)c1ccc(-c2nnc(-c3ccccn3)c(-c3ccccn3)n2)nc1	1	0	-1	-12	-2	-6	·
COC(=O)CCCC1=CC2=C(c3ccccc3)C(=O)C(C)(OC(=O)C3CCCC3)C(=O)C2=CN1C1CC1 (stereo not drawn)	1	-1	·	4	·	11	·
CC(=O)n1cc(N(C(=O)CCl)c2ccc([N+](=O)[O-])cc2)c2ccccc21	5	-4	-1	-5	-2	48*	41
CC(C)OP(=O)(c1ccc(N(C)C)cc1)C(O)c1ccncc1 (stereo not drawn)	-8	0	-3	-15	-4	-6	·
O=C1OC(c2ccc3ccccc3c2O)(c2ccc3ccccc3c2O)c2ccccc21	-3	·	·	-7	·	36*	15
CCc1ccc(S(=O)(=O)/N=C2\C=C(NS(=O)(=O)c3ccccc3)C(=O)c3ccccc32)cc1	-1	-7	-6	11	-6	28	·
O=C1C(Cl)=C(NCCc2ccccc2)C(=O)c2ccccc21	-2	·	·	-12	·	53*	59
O=C(Sc1nnc(-c2ccccc2)o1)N1c2ccccc2Sc2ccccc21	1	-4	-3	-15	-4	37*	-9
CC(=O)N/C(=C\c1ccccc1)C(=O)OC(C)C(=O)NCc1ccccc1 (stereo not drawn)	2	-3	·	-14	·	-4	·
CC(C)C[C@H](NC(=O)C1CCN(C(=O)[C@H](Cc2ccccc2)NC(=O)OC(C)(C)C)CC1)C(=O)O	2	1	-3	-11	-1	-4	·

Source: PubChem (several laboratories)
